Laboratory results from ChEMBL document CHEMBL4145546, “A multidisciplinary study of 3-(β-d-glucopyranosyl)-5-substituted-1,2,4-triazole derivatives as glycogen phosphorylase inhibitors: Computation, synthesis, crystallography and kinetics reveal new potent inhibitors” (Eur J Med Chem, 2018).
pKi: −log10 of the molar value. The source made the active and inactive calls. The calls are words filed in the database; no cut-off is given here.

What was measured:
[1] = biological target: T1, Glycogen phosphorylase, muscle form (Oryctolagus cuniculus) (UniProt P00489); assay: Inhibition of rabbit muscle glycogen phosphorylase-b at 625 uM assessed as release of inorganic phosphate using glucose-1-phosphate as substrate in presence of AMP and glycogen by spectrophotometric method
T1 sequence (whole entry): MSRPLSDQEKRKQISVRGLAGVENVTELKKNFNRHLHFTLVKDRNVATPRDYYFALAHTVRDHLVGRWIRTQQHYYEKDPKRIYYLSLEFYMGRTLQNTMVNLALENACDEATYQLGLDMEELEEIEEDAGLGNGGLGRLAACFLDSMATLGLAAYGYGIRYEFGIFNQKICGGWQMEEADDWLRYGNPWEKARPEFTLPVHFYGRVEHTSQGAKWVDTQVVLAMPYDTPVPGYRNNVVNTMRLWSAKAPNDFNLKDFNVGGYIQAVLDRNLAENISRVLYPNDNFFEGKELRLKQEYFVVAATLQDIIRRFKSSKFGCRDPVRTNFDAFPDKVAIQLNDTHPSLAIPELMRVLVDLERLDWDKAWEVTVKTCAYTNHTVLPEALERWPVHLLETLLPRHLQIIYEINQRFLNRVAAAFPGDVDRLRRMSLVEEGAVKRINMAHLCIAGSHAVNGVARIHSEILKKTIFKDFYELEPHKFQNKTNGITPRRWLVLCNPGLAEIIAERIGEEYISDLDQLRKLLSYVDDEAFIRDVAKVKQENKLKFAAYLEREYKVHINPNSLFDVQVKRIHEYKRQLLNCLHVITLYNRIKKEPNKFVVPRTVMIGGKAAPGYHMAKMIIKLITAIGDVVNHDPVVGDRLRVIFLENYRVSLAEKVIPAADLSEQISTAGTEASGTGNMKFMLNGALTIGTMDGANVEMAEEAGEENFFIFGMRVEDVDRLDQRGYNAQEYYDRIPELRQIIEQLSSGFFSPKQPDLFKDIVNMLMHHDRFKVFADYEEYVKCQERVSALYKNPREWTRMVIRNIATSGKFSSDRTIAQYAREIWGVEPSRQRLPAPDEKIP

[2] = Inhibition of glycogen phosphorylase (unknown origin); design: species or system Homo sapiens
[3] = biological target: T2, Glycogen phosphorylase, muscle form (Oryctolagus cuniculus, UniProt P00489); assay: Inhibition of rabbit muscle glycogen phosphorylase-b assessed as release of inorganic phosphate using glucose-1-phosphate as substrate in presence of AMP and glycogen by spectrophotometric method
T2 sequence (P00489 whole entry): T1 sequence (whole entry)
Outline: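 GPb was purified from rabbit skeletal muscle and used at 3 μg/mL at 30 °C, synthesis direction. Medium was 30 mM imidazole/HCl pH 6.8, 60 mM KCl, 0.6 mM EDTA, 0.6 mM DTT, 0.2% w/v glycogen and 1 mM AMP, with Glc-1-P and inhibitor varied. Initial rates came from pseudo-first-order constants of spectrophotometric phosphate release at five time points, fitted by non-linear regression.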

[4] = biological target: T2, Glycogen phosphorylase, muscle form; assay: Inhibition of rabbit muscle glycogen phosphorylase-a assessed as release of inorganic phosphate using glucose-1-phosphate as substrate in presence of glycogen by spectrophotometric method
Outline: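 Rabbit muscle GPa was made by phosphorylating purified rabbit skeletal muscle GPb and used at 3 μg/mL, without AMP. Buffer was 30 mM imidazole/HCl pH 6.8 with 60 mM KCl, 0.6 mM EDTA, 0.6 mM DTT and 0.2% w/v glycogen, with varied Glc-1-P and inhibitor, at 30 °C. Phosphate release was measured spectrophotometrically at five intervals, and data were fitted non-linearly.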

[5] = biological target: T3, Glycogen phosphorylase, liver form (Homo sapiens, UniProt P06737); assay: Inhibition of human liver glycogen phosphorylase-a assessed as release of inorganic phosphate using glucose-1-phosphate as substrate in presence of glycogen by spectrophotometric method
T3 sequence (P06737 whole entry): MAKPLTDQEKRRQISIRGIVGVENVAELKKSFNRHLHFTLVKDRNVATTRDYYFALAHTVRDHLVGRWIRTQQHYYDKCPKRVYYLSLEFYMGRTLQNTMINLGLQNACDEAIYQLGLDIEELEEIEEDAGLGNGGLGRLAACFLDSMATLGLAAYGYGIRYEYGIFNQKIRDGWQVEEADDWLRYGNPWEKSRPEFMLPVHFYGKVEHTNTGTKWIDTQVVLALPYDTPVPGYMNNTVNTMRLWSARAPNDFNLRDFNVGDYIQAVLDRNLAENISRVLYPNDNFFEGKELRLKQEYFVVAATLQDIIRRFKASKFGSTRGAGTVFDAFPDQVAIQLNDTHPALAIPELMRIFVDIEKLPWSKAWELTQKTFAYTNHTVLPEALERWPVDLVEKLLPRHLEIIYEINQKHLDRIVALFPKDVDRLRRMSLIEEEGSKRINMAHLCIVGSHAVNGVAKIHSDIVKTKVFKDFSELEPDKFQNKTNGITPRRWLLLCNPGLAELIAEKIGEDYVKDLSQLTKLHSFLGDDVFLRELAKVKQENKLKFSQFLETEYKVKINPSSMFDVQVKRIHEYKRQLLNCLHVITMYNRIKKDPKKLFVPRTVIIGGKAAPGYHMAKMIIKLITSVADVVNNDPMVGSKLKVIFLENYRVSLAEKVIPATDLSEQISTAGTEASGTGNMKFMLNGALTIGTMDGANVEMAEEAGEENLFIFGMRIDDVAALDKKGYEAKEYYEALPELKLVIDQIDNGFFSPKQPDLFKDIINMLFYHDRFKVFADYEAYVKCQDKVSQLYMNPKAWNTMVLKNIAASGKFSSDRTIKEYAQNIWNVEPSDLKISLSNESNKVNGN
Outline: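 Human liver GPa (1 μg/mL) assayed at 30 °C toward glycogen synthesis in 30 mM imidazole/HCl pH 6.8 with 60 mM KCl, 0.6 mM EDTA, 0.6 mM DTT, 0.2% w/v glycogen, no AMP, and varied Glc-1-P and inhibitor. Orthophosphate release was read spectrophotometrically at five time points; kinetic parameters were fitted by non-linear regression.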

SMILES | inhibition [1] | pKi [2] | pKi [3] | pKi [4] | pKi [5]
CN(C)/C=N/S(=O)(=O)c1ccc(-c2n[nH]c([C@@H]3O[C@H](CO)[C@@H](O)[C@H](O)[C@H]3O)n2)cc1 | inactive | – | – | – | –
OC[C@H]1O[C@@H](c2nc(-c3cccc(-c4ccccc4)c3)n[nH]2)[C@H](O)[C@@H](O)[C@@H]1O | – | – | 4.17 | – | –
O=C(O)c1ccc2cc(-c3n[nH]c([C@@H]4O[C@H](CO)[C@@H](O)[C@H](O)[C@H]4O)n3)ccc2c1 | – | – | 5.30 | 6.11 | 5.41
OC[C@H]1O[C@@H](c2nc(-c3ccc4c(c3)Cc3ccccc3-4)n[nH]2)[C@H](O)[C@@H](O)[C@@H]1O | – | – | 5.92 | 6.08 | 5.69
OC[C@H]1O[C@@H](c2nc(-c3ccc4cc5ccccc5cc4c3)n[nH]2)[C@H](O)[C@@H](O)[C@@H]1O | – | – | 4.70 | – | –
NS(=O)(=O)c1ccc(-c2n[nH]c([C@@H]3O[C@H](CO)[C@@H](O)[C@H](O)[C@H]3O)n2)cc1 | – | – | 4.01 | – | –
OC[C@H]1O[C@@H](c2nc(-c3cccc4ccccc34)n[nH]2)[C@H](O)[C@@H](O)[C@@H]1O | – | – | 4.94 | 5.47 | 5.05
OC[C@H]1O[C@@H](c2nc(-c3ccc4ccc5cccc6ccc3c4c56)n[nH]2)[C@H](O)[C@@H](O)[C@@H]1O | – | – | < 2.82 | – | –
O=C(O)c1ccc(-c2ccc(-c3n[nH]c([C@@H]4O[C@H](CO)[C@@H](O)[C@H](O)[C@H]4O)n3)cc2)cc1 | – | – | 5.35 | 6.01 | 5.57
OC[C@H]1O[C@@H](c2nc(-c3ccc(-c4ccccc4)cc3)n[nH]2)[C@H](O)[C@@H](O)[C@@H]1O | – | – | 5.62 | 5.68 | 5.65
